Entries after “also recorded” stand apart in the source; their conditions may differ. Where a name gives a salt, the structure may show the parent alone.
Experiments:
[1] = test system: MA-10 mouse tumor Leydig cells; experiment: Cellular toxicity by MTT assay; assay type: cell-based; details: 100 μM, 2 h
Summary of the method: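 MA-10 mouse Leydig tumor cells were grown in DMEM/F-12 Ham with 5% fetal bovine serum and 2.5% heat-inactivated horse serum. They were exposed to test compound for 2 h, at 100 μM or over 0.1–100 μM, and toxicity was read by MTT. Single-concentration data are mean ± S.E.M. (n=3), compared by one-way ANOVA with Newman-Keuls post-test. Dose curves were fitted by nonlinear regression.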

[2] = test system: MA-10 mouse tumor Leydig cells; experiment: Steroidogenesis assay: progesterone production by RIA; assay type: cell-based; details: for time of first maximum steroid production: 50 μM, 0–120 min, biphasic time response; for stimulation of progesterone production: 100 μM; for stimulation of progesterone production / progesterone production: 2 h incubation, RIA; for progesterone production: all tested concentrations (0–100 μM)
Summary of the method: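 Cells were plated at 2.5 × 10^4 per well, left to adhere 18 h, washed with PBS, then given serum-free medium with 0–100 μM test compound from DMSO stocks (final DMSO <0.02%; controls matched). Incubation was 2 h, or 0–120 min at 50 μM (n=2). Medium progesterone was measured by RIA with anti-progesterone antisera and normalized to well protein (Bradford, BSA standard).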

[3] = test system: C57BL/6 mice; experiment: SmartCube behavioral assay; assay type: in vivo, mouse; details: for SmartCube signature after chronic administration: 50 mg/kg i.p. once a day for 13 days; for SmartCube signature after a single dose: 50 mg/kg i.p., day 1, 15 min after dose
Summary of the method: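 Mice received test compound at 50 mg/kg i.p. once daily for 13 days, dosed 15 min before a session presenting multiple challenges, with at least 12 mice per group. Behavioral features were analyzed by computer algorithms and data mining. They were compared with a database of signatures from reference antipsychotics, anxiolytics and antidepressants.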

[4] = test system: mouse model of mania; details: amphetamine and chlordiazepoxide induced; cited from earlier work
[5] = target: human GSK-3β (Homo sapiens, UniProt P49841); experiment: GSK-3β inhibition, phosphorylation of primed substrate; assay type: biochemical
Chain of human GSK-3β (P49841 whole entry): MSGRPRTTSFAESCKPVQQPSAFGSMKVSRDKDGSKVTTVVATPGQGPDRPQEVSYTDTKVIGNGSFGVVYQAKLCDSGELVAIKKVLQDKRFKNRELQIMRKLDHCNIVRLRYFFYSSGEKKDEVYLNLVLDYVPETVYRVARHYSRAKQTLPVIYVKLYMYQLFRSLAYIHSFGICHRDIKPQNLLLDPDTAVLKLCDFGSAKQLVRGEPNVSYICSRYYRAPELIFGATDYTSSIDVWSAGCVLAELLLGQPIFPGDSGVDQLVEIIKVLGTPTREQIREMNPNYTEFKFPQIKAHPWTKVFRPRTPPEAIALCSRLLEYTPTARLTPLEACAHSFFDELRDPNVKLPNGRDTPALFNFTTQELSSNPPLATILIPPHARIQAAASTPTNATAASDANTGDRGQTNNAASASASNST

Row | Compound | cellular toxicity (MTT) [1] | stimulation of progesterone production [2] | progesterone production [2] | other results
1 | Cn1cc(C2=C(c3coc4ccccc34)C(=O)NC2=O)c2cc(Br)ccc21 [Compound 1, 3-(benzofuran-3-yl)-4-(5-bromo-1-methyl-1H-indol-3-yl)-1H-pyrrole-2,5-dione] | either low or no apparent toxicity | bioactive in stimulating progesterone production | – | time of first maximum steroid production [2]: ≤ 15 min; SmartCube signature after chronic administration [3]: predicting anxiolytic-like activity; SmartCube signature after a single dose [3]: Neither compound demonstrated any classified behavioral activity; effect on hyperactivity [4]: attenuates hyperactivity
2 | COCCn1cc(C2=C(c3coc4ccccc34)C(=O)NC2=O)c2ccccc21 [Compound 9, 3-(Benzofuran-3-yl)-4-(1-(2-methoxyethyl)-1H-indol-3-yl)-1H-pyrrole-2,5-dione] | either low or no apparent toxicity | bioactive in stimulating progesterone production | – | time of first maximum steroid production [2]: ≤ 15 min; SmartCube signature after chronic administration [3]: predicting anxiolytic-like activity; SmartCube signature after a single dose [3]: Neither compound demonstrated any classified behavioral activity
3 | COCCn1cc(C2=C(c3coc4ccccc34)C(=O)NC2=O)c2cc(F)c(F)cc21 [Compound 12, 3-(Benzofuran-3-yl)-4-(5,6-difluoro-1-(2-methoxyethyl)-1H-indol-3-yl)-1H-pyrrole-2,5-dione] | significantly more cytotoxic; also recorded: toxic to the MA-10 cells | bioactive in stimulating progesterone production | – | –
4 | Cn1cc(C2=C(c3coc4ccccc34)C(=O)NC2=O)c2cc(Br)cnc21 [Compound 13, 3-(Benzofuran-3-yl)-4-(5-bromo-1-methyl-1H-pyrrolo[2,3-b]pyridin-3-yl)-1H-pyrrole-2,5-dione] | either low or no apparent toxicity | bioactive in stimulating progesterone production | – | IC50 [5]: 5 nM
5 | COCCn1cc(C2=C(c3coc4ccccc34)C(=O)NC2=O)c2cc(Br)cnc21 [Compound 14, 3-(Benzofuran-3-yl)-4-(5-bromo-1-(2-methoxyethyl)-1H-pyrrolo[2,3-b]pyridin-3-yl)-1Hpyrrole-2,5-dione] | either low or no apparent toxicity | bioactive in stimulating progesterone production | – | –
6 | COCCn1cc(C2=C(c3coc4ccccc34)C(=O)NC2=O)c2cccnc21 [Compound 16, 3-(Benzofuran-3-yl)-4-(1-(2-methoxyethyl)-1H-pyrrolo[2,3-b]pyridin-3-yl)-1H-pyrrole-2,5-dione] | low, but observable signs of cytotoxicity | – | < 30 ng progesterone/mg protein | –
7 | COc1cc2c(C3=C(c4coc5ccccc45)C(=O)NC3=O)cn(C)c2cn1 [Compound 17, 3-(Benzofuran-3-yl)-4-(5-methoxy-1-methyl-1H-pyrrolo[2,3-c]pyridin-3-yl)-1H-pyrrole-2,5-dione] | – | – | < 30 ng progesterone/mg protein | –
8 | Cn1cc(C2=C(c3cnc4ccccn34)C(=O)NC2=O)c2cc3c(cc21)OCO3 [Compound 19, 3-(Imidazo[1,2-a]pyridin-3-yl)-4-(5-methyl-5H-[1,3]dioxolo[4,5-f]indol-7-yl)-1H-pyrrole-2,5-dione trifluoroacetate] | – | – | – | IC50 [5]: 5 nM
9 | Cn1cc(C2=C(c3cnc4ccccn34)C(=O)NC2=O)c2cc(Br)ccc21 [Compound 20, 3-(5-Bromo-1-methyl-1H-indol-3-yl)-4-(imidazo[1,2-a]pyridin-3-yl)-1H-pyrrole-2,5-dione trifluoroacetate] | – | – | < 30 ng progesterone/mg protein | –
10 | COCCc1cccc2c(C3=C(c4coc5ccccc45)C(=O)NC3=O)cn(C)c12 [Compound 21, 3-(Benzofuran-3-yl)-4-(7-(2-methoxyethyl)-1-methyl-1H-indol-3-yl)-1H-pyrrole-2,5-dione] | either low or no apparent toxicity | bioactive in stimulating progesterone production | – | –
11 | COCCc1cccc2c(C3=C(c4coc5ccccc45)C(=O)NC3=O)cn(CCOC)c12 [Compound 23, 3-(Benzofuran-3-yl)-4-(1,7-bis(2-methoxyethyl)-1H-indol-3-yl)-1H-pyrrole-2,5-dione] | low, but observable signs of cytotoxicity | – | < 30 ng progesterone/mg protein | –
12 | O=C1NC(=O)C(c2cn3c4c(cc(F)cc24)CNCC3)=C1c1coc2ccccc12 [Compound 25, 3-(Benzofuran-3-yl)-4-(9-fluoro-1,2,3,4-tetrahydro-[1,4]diazepino[6,7,1-hi]indol-7-yl)-1H-pyrrole-2,5-dione trifluoroacetate] | – | – | < 30 ng progesterone/mg protein | –
13 | O=C1NC(=O)C(c2cn3c4c(cc(Br)cc24)CNCC3)=C1c1coc2ccccc12 [Compound 26, 3-(Benzofuran-3-yl)-4-(9-bromo-1,2,3,4-tetrahydro-[1,4]diazepino[6,7,1-hi]indol-7-yl)-1H-pyrrole-2,5-dione trifluoroacetate] | toxic to the MA-10 cells | bioactive in stimulating progesterone production | – | –
14 | O=C1NC(=O)C(c2cn3c4c(cc(F)cc24)CN(C(=O)N2CCC(N4CCCCC4)CC2)CC3)=C1c1coc2ccccc12 [Compound 30, 3-(2-([1,4’-Bipiperidine]-1’-carbonyl)-9-fluoro-1,2,3,4-tetrahydro-[1,4]diazepino[6,7,1-hi]indol-7-yl)-4-(benzofuran-3-yl)-1H-pyrrole-2,5-dione trifluoroacetate] | significantly more cytotoxic | – | – | –
15 | O=C1NC(=O)C(c2cn3c4c(cc(F)cc24)CN(C(=O)N2CCOCC2)CC3)=C1c1coc2ccccc12 [Compound 31, 3-(Benzofuran-3-yl)-4-(9-fluoro-2-(morpholine-4-carbonyl)-1,2,3,4-tetrahydro-[1,4]diazepino[6,7,1-hi]indol-7-yl)-1H-pyrrole-2,5-dione] | significantly more cytotoxic | – | – | –
